# According to ChEMBL document CHEMBL1135458, “Discovery and biological evaluation of a new family of potent modulators of multidrug resistance: reversal of multidrug resistance of mouse lymphoma cells by new natural jatrophane diterpenoids isolated from Euphorbia species” (2002):
# Tests used:
# Assay type in all cases: functional
# Lymphoma cell line [1] = assay: Ability to reverse the multidrug resistance (MDR) of mouse Lymphoma cells, by Granulation (SSC) at 20 ug/mL.
# Outline: (§1)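 L5178 mouse T-cell lymphoma cells carrying the MDR1 gene (via pHa MDR1/A retrovirus, kept under 60 ng/mL colchicine), with the L5178Y parent line. Cells grown in McCoy's 5A with 10% heat-inactivated horse serum. Cells at 2 × 10^6/mL in serum-free medium were given compound (1.0 mg/mL DMSO stock) for 10 min at room temperature. Rhodamine 123 (5.2 µM final) was then added for 20 min at 37 °C. Cells were washed twice, resuspended in PBS, and read by flow cytometry for FSC, SSC and FL-1.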
# Lymphoma cell line [2] = assay: Ability to reverse the multidrug resistance (MDR) of mouse Lymphoma cells, fluorescence activity ratio at 2 ug/mL.
# Outline: (§2)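 Rhodamine 123 accumulation by flow cytometry. MDR1-transduced L5178 mouse lymphoma cells and parental L5178Y cells at 2 × 10^6/mL in serum-free McCoy's 5A. Compound from DMSO stock for 10 min at room temperature, then 5.2 µM rhodamine 123 for 20 min at 37 °C, with two washes. Activity ratio: treated/untreated fluorescence of MDR cells divided by treated/untreated fluorescence of parental cells.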
# Lymphoma cell line [3] = assay: Ability to reverse the multidrug resistance (MDR) of mouse Lymphoma cells, by shrinkage (FSC) at 2 ug/mL.; outline: as §1
# Lymphoma cell line [4] = assay: Ability to reverse the multidrug resistance (MDR) of mouse Lymphoma cells, fluorescence activity ratio at 20 ug/mL.; outline: as §2
# Lymphoma cell line [5] = assay: Ability to reverse the multidrug resistance (MDR) of mouse Lymphoma cells, FL-1at 2 ug/mL; parameters: reference not given here; outline: as §1
# Lymphoma cell line [6] = assay: Ability to reverse the multidrug resistance (MDR) of mouse Lymphoma cells, by shrinkage (FSC) at 20 ug/mL.; outline: as §1
# Lymphoma cell line [7] = assay: Ability to reverse the multidrug resistance (MDR) of mouse Lymphoma cells, FL-1at 20 ug/mL; parameters: reference not given here; outline: as §1
# Lymphoma cell line [8] = assay: Ability to reverse the multidrug resistance (MDR) of mouse Lymphoma cells, by Granulation (SSC) at 2 ug/mL.; outline: as §1
# Lymphoma cell line [9] = assay: Ability to reverse the multidrug resistance (MDR) of mouse Lymphoma cells, fluorescence activity ratio at 4 ug/mL.; outline: as §2
# Lymphoma cell line [10] = assay: Ability to reverse the multidrug resistance (MDR) of mouse Lymphoma cells, FL-1at 4 ug/mL; outline: as §1
# Lymphoma cell line [11] = assay: Ability to reverse the multidrug resistance (MDR) of mouse Lymphoma cells, by Granulation (SSC) at 4 ug/mL.; outline: as §1
# Lymphoma cell line [12] = assay: Ability to reverse the multidrug resistance (MDR) of mouse Lymphoma cells, by shrinkage (FSC) at 4 ug/mL.; outline: as §1
# Lymphoma cell line [13] = assay: Ability to reverse the multidrug resistance (MDR) of mouse Lymphoma cells, by Granulation (SSC) at 5 ug/mL.; outline: as §1
# Lymphoma cell line [14] = assay: Ability to reverse the multidrug resistance (MDR) of mouse Lymphoma cells, fluorescence activity ratio at 5 ug/mL.; outline: as §2
# Lymphoma cell line [15] = assay: Ability to reverse the multidrug resistance (MDR) of mouse Lymphoma cells, by shrinkage (FSC) at 5 ug/mL.; outline: as §1
# Lymphoma cell line [16] = assay: Ability to reverse the multidrug resistance (MDR) of mouse Lymphoma cells, FL-1at 5 ug/mL; outline: as §1
Structure (SMILES),SSC (Lymphoma cell line [1]),Fluorescence activity ratio (Lymphoma cell line [2]),FSC (Lymphoma cell line [3]),Fluorescence activity ratio (Lymphoma cell line [4]),FL-1 (Lymphoma cell line [5]),FSC (Lymphoma cell line [6]),FL-1 (Lymphoma cell line [7]),SSC (Lymphoma cell line [8]),Fluorescence activity ratio (Lymphoma cell line [9]),FL-1 (Lymphoma cell line [10]),SSC (Lymphoma cell line [11]),FSC (Lymphoma cell line [12]),SSC (Lymphoma cell line [13]),Fluorescence activity ratio (Lymphoma cell line [14]),FSC (Lymphoma cell line [15]),FL-1 (Lymphoma cell line [16])
CC(=O)O[C@@H]1[C@@H](OC(C)=O)C(C)(C)/C=C/[C@H](C)[C@H](OC(C)=O)[C@@]2(OC(C)=O)C[C@H](C)[C@H](OC(=O)c3ccccc3)/C2=C\[C@](C)(O)[C@@H]1OC(C)=O,175.29,4.31,641.56,4.86,37.12,658.03,41.9,166.49,,,,,,,,
CC(=O)O[C@@H]1[C@@H](OC(C)=O)C(C)(C)/C=C/[C@H](C)C(=O)[C@@]2(OC(C)=O)C[C@@H](C)[C@H](OC(=O)c3ccccc3)/C2=C\[C@](C)(O)[C@@H]1OC(C)=O,232.7,8.87,562.62,6.7,532.78,565.55,401.98,237.88,,,,,,,,
CC(=O)O[C@@H]1[C@@H](OC(C)=O)C(C)(C)/C=C/[C@H](C)[C@H](OC(C)=O)[C@@]2(OC(C)=O)C[C@@H](C)[C@H](OC(=O)c3ccccc3)[C@@H]2/C=C(\C)[C@@H]1O,167.73,20.98,653.55,34.79,180.81,654.67,299.93,165.87,,,,,,,,
C=C1[C@H](OC(C)=O)[C@@H](O)[C@@H](OC(=O)c2cccnc2)C(C)(C)/C=C/[C@H](C)[C@H](OC(C)=O)[C@@]2(O)C[C@@](C)(OC(C)=O)[C@H](OC(=O)c3ccccc3)[C@@H]2[C@H]1OC(C)=O,291.38,12.75,632.81,71.98,155.62,636.35,878.14,301.64,,,,,,,,
C=C1[C@H](OC(=O)C(C)C)[C@@H](OC(C)=O)[C@@H](OC(C)=O)C(C)(C)/C=C/[C@@H](C)C(=O)[C@@]2(OC(C)=O)C[C@@](C)(OC(C)=O)[C@H](OC(C)=O)[C@@H]2[C@H]1OC(C)=O,254.87,5.52,589.78,14.75,166.44,620.4,444.35,246.26,,,,,,,,
C=C1[C@H](OC(C)=O)[C@@H](OC(C)=O)[C@@H](OC(C)=O)C(C)(C)/C=C/[C@H](C)[C@H](OC(C)=O)[C@@]2(O)C[C@@](C)(OC(C)=O)[C@H](OC(=O)c3ccccc3)[C@@H]2[C@H]1OC(C)=O,239.54,16.77,577.39,29.48,505.23,587.54,888.3,239.85,,,,,,,,
C=C1[C@H](OC(=O)C(C)C)[C@H](OC(=O)C(C)C)[C@@H](OC(C)=O)C(C)(C)[C@@H]2O[C@H]2[C@@H](C)C(=O)[C@@]2(OC(C)=O)C[C@@](C)(OC(C)=O)[C@H](OC(C)=O)[C@@H]2[C@H]1OC(C)=O,176.12,3.71,659.4,3.96,31.98,667.76,34.14,165.11,,,,,,,,
CC(=O)O[C@@H]1[C@@H](OC(C)=O)C(C)(C)/C=C/[C@H](C)C(=O)[C@@]2(OC(C)=O)C[C@@H](C)[C@H](OC(=O)c3ccccc3)/C2=C\[C@](C)(OC(C)=O)[C@@H]1OC(C)=O,228.49,10.57,561.94,16.08,634.88,563.73,965.2,238.57,,,,,,,,
C=C1[C@H](OC(C)=O)C[C@@H](OC(=O)c2cccnc2)C(C)(C)/C=C/[C@@H](C)C(=O)[C@@]2(OC(C)=O)C[C@H](C)[C@H](OC(C)=O)[C@@H]2[C@H]1OC(C)=O,297.54,34.74,634.95,74.27,423.87,640.31,906.08,300.61,,,,,,,,
CC(=O)O[C@@H]1[C@@H](OC(C)=O)C(C)(C)/C=C/[C@H](C)C(=O)C2(OC(C)=O)C[C@@](C)(O)[C@H](OC(=O)c3ccccc3)/C2=C\[C@](C)(OC(C)=O)[C@@H]1OC(C)=O (stereo partly drawn),231.39,8.75,558.57,12.73,525.32,555.8,764.3,235.31,,,,,,,,
C=C1[C@H](OC(=O)C(C)C)[C@@H](O)[C@@H](OC(C)=O)C(C)(C)/C=C/[C@H](C)[C@H](OC(C)=O)[C@@]2(O)C[C@@](C)(OC(C)=O)[C@H](OC(=O)c3ccccc3)[C@@H]2[C@H]1OC(C)=O,,6.3,625.31,,90.12,,,333.78,2.26,32.37,335.77,638.02,,,,
C=C1[C@H](OC(C)=O)CC(=O)C(C)(C)/C=C/[C@@H](C)C(=O)[C@@]2(OC(C)=O)C[C@@](C)(OC(C)=O)[C@H](OC(C)=O)[C@@H]2[C@H]1OC(C)=O [ESULATIN B],307.84,2.58,642.45,7.83,31.47,631.19,95.54,313.58,,,,,,,,
C=C1[C@H](OC(C)=O)C[C@@H](OC(C)=O)C(C)(C)/C=C/[C@@H](C)C(=O)[C@@]2(OC(C)=O)C[C@@](C)(OC(C)=O)[C@H](OC(C)=O)[C@@H]2[C@H]1OC(C)=O [ESULATIN D],,2.47,626.3,,35.43,,,336.52,4.03,57.73,339.15,638.32,,,,
COc1ccc(CCN(C)CCCC(C#N)(c2ccc(OC)c(OC)c2)C(C)C)cc1OC (stereo not drawn) [VERAPAMIL],,,,,,,,,,,,,177.48,8.27,569.63,170.3
